Source: PubChem BioAssay (several laboratories)
Insulin prom inh = TRM-6 insulin promoter activity inhibition; AID 1273; inhibition, % at 2 µM; hit rate 0.9% among 130,000; TRM-6 cells (human fetal islet line), insulin promoter-eGFP reporter, imaging; reporter expression induced with tamoxifen;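 active = inhibition above the mean plus 3 SD, with well images judged a real hit on visual review, cut at about 60% in these data, passing the limit was not always enough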
Yeast lifespan up = yeast lifespan extension. S. cerevisiae growth with nicotinamide, OD615; deaD strain in restrictive glucose medium. inhibition of the nicotinamide effect, % at 10 µM. hit rate 0.68% among 130,000. AID 775;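 active = inhibition above a set limit, placed 3 SD over the median of all compounds, cut at about 26% in these data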;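 also: 0% = nicotinamide-treated wells and 100% = cells grown without nicotinamide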
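Test system – modified budding yeast, DeaD strain · Compound – single dose 10 µM compound, 0.25% DMSO · Times – culture preincubation 4 h, compound exposure 48 h, both 30 °C · Detection – optical density (absorbance) at 615 nm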
RAM network inh = blocks the yeast RAM network. S. cerevisiae dse1pr::URA3 reporter, 5-FOA growth OD615, 2 d; analog-sensitive cbk1-as2 kinase mutant strain. inhibition, % at 50 µM. hit rate 1.8% among 190,000. AID 868;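 active = inhibition above a set limit, 3 SD over mean compound inhibition, cut at about 8.4% in these data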;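 also: 0% = DMSO-only wells with no growth and 100% = 10 µM 1-NA-PP1 full growth; inhibition rescues growth on 5-FOA so higher OD means more RAM inhibition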
BB579 growth dn = yeast BB579 growth reduction in restrictive medium; S. cerevisiae BB579 growth, OD615, 48 h; inhibition, % at 10 µM; hit rate 0.51% among 140,000;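 active = inhibition above a set limit, 3 SD over the mean compound inhibition, cut at about 44% in these data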
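controls = amphotericin B 10 µg/mL, positive | assay system = DeaD yeast strain BB579 | schedule = 48 h compound exposure at 30 °C after 4 h preincubation | detection = OD615 turbidity measurement | medium = restrictive CSMM-D medium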
Efa HMGR inh = E. faecalis class II HMG-CoA reductase inhibition. purified E. faecalis HMGR, NADPH absorbance 340 nm kinetic. inhibition, % at 10 µM. hit rate 0.41% among 190,000. AID 1066;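 active = inhibition above a set limit, the median over all tested compounds plus 3 SD, cut at about 9.5% in these data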;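 also: enzyme runs in reverse so mevalonate oxidation gives rising NADPH absorbance; 0% = complete reaction with DMSO and 100% = background rate lacking mevalonate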
The depositor's hits bear a star; x = no result given. An excerpt weighted towards active compounds, which were near 3.7% of everything screened.

SMILES | Insulin prom inh | Yeast lifespan up | RAM network inh | BB579 growth dn | Efa HMGR inh
Cc1cc(NC(=O)COc2ccc(N(C)S(=O)(=O)c3ccccc3)cc2)no1 | 79* | -12 | 1 | -6 | -5
CCOc1cc(C)c(C(C)C)cc1S(=O)(=O)n1ccc(C)n1 | 82* | 5 | 0 | -10 | -1
COC(=O)CN1C(=S)N(Cc2ccccc2)C(=O)C1CC(=O)Nc1ccc(OC)cc1 (stereo not given) | 80* | -2 | 0 | -35 | -4
CN1CCC(=NNC(=O)C(=O)Nc2ccccc2F)CC1 | 0 | x | 2 | x | 0
CCN(c1ccc(NS(=O)(=O)c2cc(Cl)ccc2Cl)cc1)C(C)C | 69* | 8 | 0 | -20 | -2
Fc1ccc2nc(Nc3nc4cc5c(cc4s3)OCO5)sc2c1 | x | -1 | 9.2* | -8 | -5
CCOC(=O)Cc1csc(NC(=O)CSc2nc(N)c3c(C)c(C)sc3n2)n1 | 100* | -2 | 3 | -33 | 0
Cc1cc(SCC(=O)N(C)CC(=O)Nc2ccc(F)cc2)nc2ccccc12 | -66 | -6 | 0 | -18 | 2
O=C(c1ccco1)N(Cc1ccc([N+](=O)[O-])cc1)c1ccc(Cl)cc1 | 3 | -6 | 4 | -3 | -8
COc1ccc(/C=c2/sc3n(c2=O)C(c2ccccc2OC)C2=C(N=3)c3ccccc3CC2)cc1O (stereo not given) | -29 | -12 | 9.5* | -33 | -7
CC(=O)Nc1nnc(C2=COCCO2)o1 | -155 | x | 2 | x | 10*
CN1C(=O)C(O)(CC(=O)c2cccs2)c2ccccc21 (stereo not given) | 21 | x | 2 | x | -2
CCCn1nc(-c2ccccc2)c2nc3ccccc3nc21 | x | -10 | 9.6* | 7 | -4
O=C(O)c1cccc(NC(=O)c2ccc(Cl)c(S(=O)(=O)N3CCCCCC3)c2)c1 | 41 | x | 9.7* | x | -4
CCSc1ccc(-c2nn(-c3ccccc3)cc2/C=C(/C#N)C(=O)NC)cc1 | 55 | 3 | 4 | -19 | -10
COc1ccc(C(C)=O)cc1CSc1nc2ccccc2c(=O)n1-c1ccccc1 | x | 2 | 2 | -38 | -6
COc1ccc(S(=O)(=O)N2CCCCCC2)cc1N(C)S(=O)(=O)c1ccccc1 | x | 6 | 10* | 0 | -7
COc1ccc(Cl)cc1C(=O)NNC(=O)CSc1nnnn1C | -17 | x | 1 | x | 2
Cc1cccc(CS(=O)(=O)c2nnc([C@H](Cc3ccccc3)NC(=O)OC(C)(C)C)o2)c1 | 31 | 0 | 5 | -6 | -9
CSc1ccccc1Sc1cc(C(=O)O)c2ccccc2n1 | 44 | -1 | -1 | -4 | 0
Cc1ccnn2cc3c(=O)n(C)c(=O)n(C)c3c12 | 7 | -31 | 0 | 64* | -4
O=C(N=c1ccn(-c2nc3ccccc3nc2NS(=O)(=O)c2ccccc2)cc1)c1cccs1 | -4 | 5 | 8.5* | -47 | -6
C=CCNc1oc(Cc2cccc3ccccc23)nc1C#N | x | -6 | 6 | -5 | 3
O=C(NCCO)c1ccc(Oc2ccc(C(F)(F)F)cc2[N+](=O)[O-])cc1 | 0 | x | 1 | x | 1
CC(C)NS(=O)(=O)c1ccc(CCC(=O)Nc2cc(Cl)ccc2Oc2ccccc2)cc1 | 10 | -8 | 8.8* | -10 | 0
SMILES | Insulin prom inh | Yeast lifespan up | RAM network inh | BB579 growth dn | Efa HMGR inh
COCCCNS(=O)(=O)c1ccc2c(c1)OCCO2 | x | -4 | 2 | -26 | 1
CCC1C(c2ccccc2)N(C)C(c2ccccc2)CC1(O)c1ccccc1 (stereo not given) | x | x | 0 | x | -4
C=CCSC(=C(C#N)C#N)c1cc2c([nH]1)CCCC2 | -36 | -8 | 11* | 61* | -7
Cc1noc(C)c1CSCc1ccc(Cl)cc1 | x | x | 0 | x | 0
COc1ccc(NC(=O)CC2C(=O)N(Cc3ccccc3)C(=S)N2CCN2CCOCC2)cc1 (stereo not given) | -333 | x | 0 | x | 11*
CC(C)Cc1cc(C(=O)NCc2cccs2)no1 | 100* | -4 | 1 | 29 | -1
Cc1cc(C)n2nc(N)c(N=Nc3ccc(Cl)cc3)c2n1 | 15 | -3 | 9.5* | -34 | 0
COc1ccc2[nH]c3c(=O)n(N)c(C)nc3c2c1 | 81* | -2 | 0 | -22 | -4
Cn1c(Sc2ccc(Cl)cc2)c(C=O)c2ccccc21 | 41 | -15 | 9.8* | -20 | -2
CCCc1nc2ccc(NC(=O)NCCC(=O)OCC)cc2c(=O)n1Cc1cccc(Cl)c1 | x | -6 | 10* | -43 | -3
CCOC(=O)c1c(/N=C/c2cccc([N+](=O)[O-])c2O)sc(C)c1C | 41 | -6 | 0 | 75* | -7
O=C(COC(=O)/C=C/C(=O)OCC(=O)NC12CC3CC(CC(C3)C1)C2)NC12CC3CC(CC(C3)C1)C2 | 19 | 1 | 2 | -48 | 8
CC(C)c1ccc(-c2nc(N3CCCCC3)[nH]c(=O)c2C#N)cc1 | -13 | -6 | 3 | -31 | -3
N#CC(C(=O)NC1CCCCC1)=C1CCCCCC1 | 25 | 8 | 1 | -40 | -1
C#CCOC(=O)CCCC(=O)NCCCCCCCC | x | x | 0 | x | -4
O=C(COc1ccc(Br)cc1)Nc1ccccc1N1CCCC1 | x | x | 2 | x | -2
O=C(c1cc(Cl)c(=O)n(Cc2ccc(Cl)cc2)c1)N1CCOCC1 | 21 | -5 | 1 | -14 | 0
O=C1/C(=C\c2ccc3ccccc3c2)CCCc2ccccc21 | 5 | x | 11* | -15 | -10
c1ccc2c(c1)Cn1c-2nc2ccccc21 | 95* | -22 | -1 | 31 | -5
Cc1c(Cl)cccc1N1CC(C)(C)C1=O | 31 | x | 1 | x | 1
O=C(NCC1CCCO1)c1ccc(Cl)c(F)c1F (stereo not given) | -26 | -7 | 1 | -25 | 15*
Cc1ccc(Cn2c(C)cc3c(c2=O)C(c2cccs2)C(C#N)=C(N)O3)cc1 (stereo not given) | -14 | -4 | 8.7* | -42 | -7
CC1=C(C(=O)OCc2ccccc2)C(c2ccccc2-c2ccccc2)NC(=O)N1CCCCCC(=O)O (stereo not given) | -100 | 11 | 4 | -60 | 5
COc1cccc(OCCn2cc(C(=O)c3ccco3)c3ccccc32)c1 | -180 | -12 | 10* | -26 | -1
Cc1cccc(N2C(=O)C(Oc3ccc(Cl)cc3Cl)C2C=O)c1C (stereo not given) | 10 | 51* | 4 | -27 | 4
O=C(COc1ccccc1Cl)NCCC1=CCCCC1 | x | -8 | -1 | -21 | 1
CS/C(=N\S(=O)(=O)c1cccs1)Nc1ccc(Br)cc1F | -21 | 31* | 1 | -10 | -2
C#CCn1c(=NC(=O)c2cc(-c3cccs3)nc3ccccc23)sc2cc(S(N)(=O)=O)ccc21 | 0 | 3 | 9.7* | -28 | 1
NC(=S)NN=C1c2cc(S(=O)(=O)N3CCOCC3)ccc2-c2ccc(S(=O)(=O)N3CCOCC3)cc21 | x | 4 | 9.9* | -16 | 1
